According to PMC7711931 (ACS Omega, 2020):
pEC50, pIC50, pKd: −log10 of the molar value.

Assays:
TR4 = biological target: T1, TR4 (Homo sapiens, UniProt P49116); assay: Dual-luciferase reporter assay of TR4 transactivation; format: cell-based; settings: for Effect on TR4 transactivation: 10 μM, 24 h, 293T cells, DMSO negative control (Figure 3A); for Effect on TR4 transactivation in the presence of ATRA: drug 10 μM, ATRA 20 μM (Figure 3E); for Luciferase activity (TR4 transactivation), validation of the reporter system: 293T cells cotransfected with pGLO-TR4RE-Dluc and TR4 (Figure 2B)
T1 sequence (P49116 1-596): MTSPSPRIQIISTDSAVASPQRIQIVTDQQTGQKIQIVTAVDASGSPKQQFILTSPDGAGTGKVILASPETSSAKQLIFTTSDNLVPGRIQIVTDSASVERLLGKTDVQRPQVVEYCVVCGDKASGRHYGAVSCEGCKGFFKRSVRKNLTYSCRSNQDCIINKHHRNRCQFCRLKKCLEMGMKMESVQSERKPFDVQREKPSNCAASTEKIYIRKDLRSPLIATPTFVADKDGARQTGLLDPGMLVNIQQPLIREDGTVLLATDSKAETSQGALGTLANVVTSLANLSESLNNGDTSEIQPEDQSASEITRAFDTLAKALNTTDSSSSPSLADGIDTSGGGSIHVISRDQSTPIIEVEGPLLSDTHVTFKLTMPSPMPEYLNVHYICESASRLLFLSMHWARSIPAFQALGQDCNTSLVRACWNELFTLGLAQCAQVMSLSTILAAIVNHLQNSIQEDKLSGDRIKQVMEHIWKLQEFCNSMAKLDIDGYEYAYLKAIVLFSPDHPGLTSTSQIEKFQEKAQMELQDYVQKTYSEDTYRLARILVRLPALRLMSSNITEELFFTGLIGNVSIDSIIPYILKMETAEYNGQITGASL
Method in brief: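 TR4RE-TK-firefly luciferase cassette from pGL3-(DR)3-TK subcloned into pmirGLO, giving a dual-luciferase reporter. Cells were cotransfected with reporter and TR4 expression plasmid for 24 h, then exposed to test compound for another 24 h: 10 μM for screening or a dose range for curves, with DMSO as negative control. Some arms included ATRA 20 μM. Luciferase was read with a dual-luciferase kit. Means of three independent experiments.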

NQO2 = settings: read-out: IC50, NQO2 inhibition; cited from earlier work
TR4-LBD [1] = biological target: T2, TR4-LBD (Homo sapiens, UniProt P49116); assay: Circular dichroism spectra of TR4-LBD with or without drug; settings: TR4-LBD 0.2 mg/mL, drug 20 μM, 5 mM phosphate buffer pH 7.4
T2 sequence (P49116 341-583 limits assumed): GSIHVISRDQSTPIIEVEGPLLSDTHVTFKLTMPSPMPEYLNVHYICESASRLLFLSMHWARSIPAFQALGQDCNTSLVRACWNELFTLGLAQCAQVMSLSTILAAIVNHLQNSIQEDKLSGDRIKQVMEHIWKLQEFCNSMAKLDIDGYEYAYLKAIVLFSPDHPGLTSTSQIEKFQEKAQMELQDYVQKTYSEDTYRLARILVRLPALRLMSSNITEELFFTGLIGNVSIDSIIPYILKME
Method in brief: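 TR4 ligand-binding domain was expressed in E. coli BL21(DE3) with an N-terminal His6-SUMO tag, purified on His-tag resin, cleaved with SUMO protease, and collected in the flow-through of a second His-tag step. It was desalted into 5 mM phosphate buffer and quantified by BCA. Spectra of protein with or without test compound were recorded in a 0.5 cm path-length cell.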

TR4-LBD [2] = biological target: T2, TR4-LBD; assay: SPRi assay: binding of TR4-LBD to the immobilized FDA-approved drug library

Row | Compound | pEC50 (TR4) | Effect on TR4 transactivation (TR4) | Effect on TR4 transactivation in the presence of ATRA (TR4) | pIC50 (NQO2) | CD characteristic peak for the β-sheet at 216 nm (TR4-LBD [1]) | Luciferase activity (TR4 transactivation), validation of the reporter system (TR4) | pKd (TR4-LBD [2]) | Efficiency relative to ATRA (EC50 ratio) (TR4; genistein EC50 2.42 μM vs ATRA 23.8 μM) | CD characteristic peak for α-helix at 208 nm (TR4-LBD [1])
1 | Cc1cn(-c2cc(NC(=O)c3ccc(C)c(Nc4nccc(-c5cccnc5)n4)c3)cc(C(F)(F)F)c2)cn1 [Nilotinib (AMN-107)] | 5.98 | most potent inhibitor | almost blocked the activation of TR4 by ATRA | 5.74 | significantly reduced | – | – | – | –
2 | C=C(c1ccc(C(=O)O)cc1)c1cc2c(cc1C)C(C)(C)CCC2(C)C [bexarotene] | 4.43 | – | – | – | – | suppressed | 7.07 | – | –
3 | O=c1c(-c2ccc(O)cc2)coc2cc(O)cc(O)c12 [Genistein] | 5.62 | most potent activator | equivalent to that of genistein single treatment | – | – | – | – | approximately 10 times | significantly increased
4 | CC1=C(/C=C/C(C)=C/C=C/C(C)=C/C(=O)O)C(C)(C)CCC1 [ATRA, all-trans-retinoic acid] | – | – | – | – | – | elevated | 4.00 | – | –
